High-throughput results from PubChem.
Shown are actives, neighbours in structure and some others; about 6.6% of the full set was active somewhere.
PostGolgi ctrl: growth inhibition of yeast control strain, primary screen, counter-screen for post-Golgi transport modulator project; efflux-deficient yeast background strain, growth absorbance A615, 16 h; inhibition, % at 10 µM; 98,000 tested, 5% active; AID 738, 2007
HER2 expr 66K: inhibitors of Her2 protein expression, primary screen, SKBR-3 cells, AlphaScreen, 66K library. Receptor tyrosine-protein kinase erbB-2 (Homo sapiens), P04626. SKBR-3 HER2 protein level, 18-24 h; hits give low values. HER2 level % of control, % at 10 µM. 65,000 tested, 0.69% active. AID 645, 2007;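 active = HER2 level under 5% of the carrier-only control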;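 note: 100% = DMSO carrier and 0% = 500 nM PU-H71 HSP90 inhibitor; lower value means stronger loss of Her2 protein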
Target sequence (P04626 whole entry, looked up): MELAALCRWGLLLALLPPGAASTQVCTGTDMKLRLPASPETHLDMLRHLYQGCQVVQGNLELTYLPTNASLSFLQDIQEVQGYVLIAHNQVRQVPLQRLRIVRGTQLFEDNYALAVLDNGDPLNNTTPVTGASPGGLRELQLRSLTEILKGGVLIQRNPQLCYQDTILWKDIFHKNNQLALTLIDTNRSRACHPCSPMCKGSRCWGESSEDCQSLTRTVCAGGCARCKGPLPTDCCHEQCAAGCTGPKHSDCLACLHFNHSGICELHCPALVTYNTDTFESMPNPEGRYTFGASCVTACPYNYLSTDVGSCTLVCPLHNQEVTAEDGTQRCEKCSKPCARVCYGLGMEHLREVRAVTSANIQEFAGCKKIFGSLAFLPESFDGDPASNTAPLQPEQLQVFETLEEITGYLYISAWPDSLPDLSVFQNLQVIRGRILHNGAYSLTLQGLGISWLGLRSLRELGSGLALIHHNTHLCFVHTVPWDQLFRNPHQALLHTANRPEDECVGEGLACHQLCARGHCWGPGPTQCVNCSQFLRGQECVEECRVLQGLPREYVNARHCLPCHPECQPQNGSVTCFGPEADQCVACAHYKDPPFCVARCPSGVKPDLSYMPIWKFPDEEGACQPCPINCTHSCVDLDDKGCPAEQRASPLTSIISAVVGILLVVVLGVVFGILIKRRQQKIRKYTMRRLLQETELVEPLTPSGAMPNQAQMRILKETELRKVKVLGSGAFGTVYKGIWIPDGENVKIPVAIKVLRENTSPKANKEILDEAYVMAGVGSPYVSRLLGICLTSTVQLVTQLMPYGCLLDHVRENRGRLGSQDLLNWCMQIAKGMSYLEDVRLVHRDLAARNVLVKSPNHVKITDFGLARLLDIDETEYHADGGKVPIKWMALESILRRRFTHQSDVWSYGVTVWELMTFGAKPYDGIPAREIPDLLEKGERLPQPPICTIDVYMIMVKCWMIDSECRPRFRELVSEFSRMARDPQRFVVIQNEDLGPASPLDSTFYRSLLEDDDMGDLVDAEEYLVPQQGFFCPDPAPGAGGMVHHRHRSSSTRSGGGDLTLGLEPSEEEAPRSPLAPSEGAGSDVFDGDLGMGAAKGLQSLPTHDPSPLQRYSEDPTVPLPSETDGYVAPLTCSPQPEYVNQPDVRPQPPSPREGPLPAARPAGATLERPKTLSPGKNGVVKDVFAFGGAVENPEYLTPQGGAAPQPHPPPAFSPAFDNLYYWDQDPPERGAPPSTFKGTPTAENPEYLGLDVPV
PostGolgi yeast: phenotypic screen on post-Golgi transport, primary screen | post-Golgi transport phenotypic cell assay | inhibition, % at 10 µM | 98,000 tested, 0.9% active | AID 739, 2007;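 note: yeast cells grown in 1536-well plates; yeast grown about 18 h at 30C before absorbance read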
Ecoli tolC: growth inhibitors of E. coli tolC mutant, primary screen, strain BW25113 ΔtolC::kan, 384-well; AID 573, 2007; growth inhibition, % at 10 µM (by protocol); 65,000 tested, 2.2% active; OD615;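 active = growth inhibition at or above a cutoff equal to the mean over every tested compound plus 3 SD, cut at about 60% in these data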;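 note: growth measured after 20 h incubation at 37 °C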
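System: E. coli ΔtolC::kan strain BW25113; Buffer or medium: LB broth supplemented with 50 µg/mL kanamycin; Compound: 10 µM final, single dose; Incubation: bacterial growth with compound for 20 h at 37 °C; Signal: A615 absorbance measurement; Evaluation: growth inhibition in percent.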
E coli WT exp: growth inhibitors of wild-type E. coli, primary screen, strain BW25113, expanded library, OD600; growth inhibition, % at 100 µM; 98,000 tested, 0.15% active; AID 710, 2007; OD600 absorbance;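 active = growth inhibition above about 50% at one test dose, limit read from the data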;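 note: growth measured after 20 h incubation at 37 °C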
An asterisk follows results filed as active. Cut-off read from the data, not from the text of the source, unless noted: active = inhibition above about 30%; inactive = the rest.

What do the screens show for `O=C(O)C1C2C=CC(C2)C1C(=O)N1CCOCC1` (configuration not stated)?
PostGolgi ctrl: 53*; HER2 expr 66K: 97; PostGolgi yeast: -10; Ecoli tolC: -23; E coli WT exp: -3

What do the screens show for `CCOC(=O)N1CCC(NC(=O)c2cccc3c2C(=O)N(c2ccc(OC)cc2)C3)CC1`?
PostGolgi ctrl: 38*; HER2 expr 66K: 83; PostGolgi yeast: -1; Ecoli tolC: 49; E coli WT exp: -20

What do the screens show for `N#Cc1nc(-c2ccccc2F)oc1NCCc1ccccc1`?
PostGolgi ctrl: 13; PostGolgi yeast: 20; E coli WT exp: -3

Results for CN(C)C(=O)N1CCC(C(=O)NCc2ccc(F)cc2)CC1 ?
PostGolgi ctrl: 2; HER2 expr 66K: 101; PostGolgi yeast: -13; Ecoli tolC: -7; E coli WT exp: 9

What do the screens show for `CCNC(=S)NNC(=O)c1ccc(OC(F)F)cc1`?
PostGolgi ctrl: 2; PostGolgi yeast: -1; E coli WT exp: 4

How did CCC(=O)OCCNc1cc(Sc2nc3ccccc3s2)c2nonc2c1[N+](=O)[O-] do in these assays?
PostGolgi ctrl: 98*; PostGolgi yeast: 94*; E coli WT exp: 8

Results for Cc1ccc2[nH]c(C)c(/C=N/Nc3nc4ccccc4s3)c2c1 ?
PostGolgi ctrl: 69*; PostGolgi yeast: 49*; E coli WT exp: -1

Results for CCOc1ccc(S(=O)(=O)NCc2ccccn2)cc1 ?
PostGolgi ctrl: 30*; PostGolgi yeast: -11; E coli WT exp: 6

How did CCCn1c(N2CCC(Cc3ccccc3)CC2)nc2c1c(=O)[nH]c(=O)n2C do in these assays?
PostGolgi ctrl: 52*; HER2 expr 66K: 112; PostGolgi yeast: 9; Ecoli tolC: 53; E coli WT exp: -2

What do the screens show for `COc1ccc(Cn2c(-c3ccco3)nc3oc4cc(OC)ccc4c(=O)c3c2=O)cc1`?
PostGolgi ctrl: 13; HER2 expr 66K: 73; PostGolgi yeast: 3; Ecoli tolC: 86*; E coli WT exp: -23

What do the screens show for `COc1ccccc1CN1C(=S)SC(C)(C)C1NO` (configuration not stated)?
PostGolgi ctrl: 8; HER2 expr 66K: 89; PostGolgi yeast: -3; Ecoli tolC: 26; E coli WT exp: -2

What do the screens show for `CC(=O)NC12CC3CC(C)(C1)CC(NC(C)=O)(C3)C2`?
PostGolgi ctrl: -4; PostGolgi yeast: -6; Ecoli tolC: -11; E coli WT exp: -5

Results for O=C(CSc1n[nH]c(-c2ccc(Cl)cc2Cl)n1)Nc1ccccn1 ?
PostGolgi ctrl: 33*; PostGolgi yeast: -3; E coli WT exp: -5

Results for O=C(OCc1ccc(Cl)cc1Cl)c1ccncc1 ?
PostGolgi ctrl: 14; PostGolgi yeast: 7; E coli WT exp: 0

Results for Cc1cccc(C)c1NC(=O)C(C)c1ccc(-c2ccccc2)c(F)c1 (configuration not stated) ?
PostGolgi ctrl: 26; PostGolgi yeast: 6; E coli WT exp: -11

How did Cc1cc(/C=C(/C#N)c2cccc(Cl)c2)c(C)n1C do in these assays?
PostGolgi ctrl: 43*; PostGolgi yeast: 0; E coli WT exp: -20

How did COc1ccc(NCC(=O)Nc2ccc(Cl)cc2C)c(OC)c1 do in these assays?
PostGolgi ctrl: 22; HER2 expr 66K: 104; PostGolgi yeast: 8; Ecoli tolC: 21; E coli WT exp: 7

How did CCOC(=O)CNc1nc(C#N)nc(N2CCOCC2)n1 do in these assays?
PostGolgi ctrl: 3; HER2 expr 66K: 103; PostGolgi yeast: 5; Ecoli tolC: -11; E coli WT exp: -5

What do the screens show for `CC(C)(C)c1ccc(NC(=O)COc2ccc(-n3ccnc3)cc2)cc1`?
PostGolgi ctrl: 58*; PostGolgi yeast: 73*; E coli WT exp: 9

How did O=C(NCCc1ccc(Cl)cc1)C1CCN(S(=O)(=O)N2CCCCC2)CC1 do in these assays?
PostGolgi ctrl: 2; HER2 expr 66K: 121; PostGolgi yeast: -5; Ecoli tolC: 19; E coli WT exp: -1
